Test results taken from ChEMBL document CHEMBL4732082, “Development of novel benzimidazole-derived neddylation inhibitors for suppressing tumor growth invitro and invivo” (Eur J Med Chem, 2021).
Calls of active or inactive are those of the source. No cut-off for these calls is given here.

Legend:
[1] = target: T1, NEDD8-activating enzyme E1 regulatory subunit (Homo sapiens) (UniProt Q13564); assay: Inhibition of NAE (unknown origin)-mediated neddylation assessed as suppression of cullin1-Nedd8 adduct formation at 25 uM preincubated for 10 mins followed by ATP addition and measured after 30 mins by immunoblot analysis relative to control; conditions: time 40.0 min
T1 sequence (whole entry): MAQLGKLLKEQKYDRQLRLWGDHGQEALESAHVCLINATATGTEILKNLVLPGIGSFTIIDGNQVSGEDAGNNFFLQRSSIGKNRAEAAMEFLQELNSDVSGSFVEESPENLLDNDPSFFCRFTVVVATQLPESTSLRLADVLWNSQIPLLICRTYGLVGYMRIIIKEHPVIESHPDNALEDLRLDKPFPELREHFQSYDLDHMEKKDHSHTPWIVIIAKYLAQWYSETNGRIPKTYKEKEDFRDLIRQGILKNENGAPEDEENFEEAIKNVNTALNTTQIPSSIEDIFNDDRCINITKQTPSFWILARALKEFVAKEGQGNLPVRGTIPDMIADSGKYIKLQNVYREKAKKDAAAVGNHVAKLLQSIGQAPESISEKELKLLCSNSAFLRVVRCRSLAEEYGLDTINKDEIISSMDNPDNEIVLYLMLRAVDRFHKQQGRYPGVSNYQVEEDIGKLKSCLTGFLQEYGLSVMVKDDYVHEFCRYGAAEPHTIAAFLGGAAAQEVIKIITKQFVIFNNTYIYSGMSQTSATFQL

[2] = target: T2, NEDD8-activating enzyme E1 catalytic subunit (Homo sapiens, UniProt Q8TBC4); assay: Inhibition of NAE (unknown origin)-mediated neddylation assessed as suppression of cullin1-Nedd8 adduct formation preincubated for 10 mins followed by ATP addition and measured after 30 mins by immunoblot analysis
T2 sequence (Q8TBC4 whole entry): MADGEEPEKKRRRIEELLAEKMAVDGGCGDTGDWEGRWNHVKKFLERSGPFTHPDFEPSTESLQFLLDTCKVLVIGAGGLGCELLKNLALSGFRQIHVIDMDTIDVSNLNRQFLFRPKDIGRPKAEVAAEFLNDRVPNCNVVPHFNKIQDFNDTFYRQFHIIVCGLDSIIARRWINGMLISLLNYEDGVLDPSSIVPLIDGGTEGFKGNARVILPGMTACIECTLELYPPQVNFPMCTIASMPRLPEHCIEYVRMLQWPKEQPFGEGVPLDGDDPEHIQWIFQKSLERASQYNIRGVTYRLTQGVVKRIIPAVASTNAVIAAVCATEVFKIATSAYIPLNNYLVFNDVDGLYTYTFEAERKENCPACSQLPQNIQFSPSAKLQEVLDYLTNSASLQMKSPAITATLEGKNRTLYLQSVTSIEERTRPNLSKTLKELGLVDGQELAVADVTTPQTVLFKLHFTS

A549 [3] = assay: Antiproliferative activity against human A549 cells incubated for 48 hrs by CCK-8 assay; format: functional, cell-based; conditions: A549, 48 h
Summary of the method: (§1)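 Cells from ATCC, passaged six times, grown in DMEM with 10% FBS and penicillin/streptomycin at 37 °C under 5% CO2. Seeded at 2500 cells/well, cultured overnight, treated 48 h, viability read by CCK-8. Run in triplicate; values are the mean of three experiments.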

[4] = Cytotoxicity against human […] cells incubated for 48 hrs by CCK-8 assay; format: cell-based; summary of the method: as §1
[5] = target: T1, NEDD8-activating enzyme E1 regulatory subunit (Homo sapiens); assay: Inhibition of NAE-mediated neddylation in human A549 cells assessed as suppression of cullin1-Nedd8 adduct formation at 12.5 to 25 uM measured after 6 to 12 hrs by Western blot analysis; format: cell-based; conditions: dose 12.5-25 µM, time 6-12 hrs
Summary of the method: (§2)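 A549 cells were treated 6 or 12 h with graded concentrations (4.5–75 μM) against a 0.1% DMSO control. Cells were washed in cold PBS, lysed in RIPA on ice and cleared by centrifugation, and protein was normalized. Cullin-Nedd8 was resolved on non-reducing SDS-PAGE and Wee1/p27 under reducing conditions, then detected by Western blot.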

[6] = target: T1, NEDD8-activating enzyme E1 regulatory subunit (Homo sapiens); assay: Inhibition of NAE-mediated neddylation in human A549 cells assessed as suppression of cullin2-Nedd8 adduct formation at 12.5 to 25 uM measured after 6 to 12 hrs by Western blot analysis; format: cell-based; conditions: dose 12.5-25 µM, time 6-12 hrs; summary of the method: as §2
[7] = target: T1, NEDD8-activating enzyme E1 regulatory subunit (Homo sapiens); assay: Inhibition of NAE-mediated neddylation in human A549 cells assessed as suppression of cullin5-Nedd8 adduct formation at 12.5 to 25 uM measured after 6 to 12 hrs by Western blot analysis; format: cell-based; conditions: dose 12.5-25 µM, time 6-12 hrs; summary of the method: as §2
[8] = target: T1, NEDD8-activating enzyme E1 regulatory subunit (Homo sapiens); assay: Inhibition of NAE-mediated UBE2M neddylation in human A549 cells at 12.5 to 25 uM measured after 6 to 12 hrs by Western blot analysis; format: cell-based; conditions: dose 12.5-25 µM, time 6-12 hrs; summary of the method: as §2
A549 [9] = assay: Induction of Wee1 accumulation in human A549 cells at 50 uM incubated for 6 to 12 hrs by Western blot analysis; format: functional, cell-based; conditions: time 6-12 hrs; summary of the method: as §2
A549 [10] = assay: Induction of p27 accumulation in human A549 cells at 50 uM incubated for 6 to 12 hrs by Western blot analysis; format: functional, cell-based; conditions: time 6-12 hrs; summary of the method: as §2
A549 [11] = assay: Induction of apoptosis in human A549 cells assessed as increase in PARP cleavage at 12.5 uM by Western blot analysis; format: functional, cell-based
A549 [12] = assay: Induction of apoptosis in human A549 cells assessed as increase in ratio of early and late apoptotic cells at 10 to 40 uM after 48 hrs by Annexin V-FITC/PI double staining based flow cytometric analysis (reference value: 2.6%); format: functional; conditions: dose 10-40 µM
A549 [13] = assay: Antitumor activity against human A549 cells xenografted in nude mouse assessed as decrease in tumor weight at 30 mg/kg, ip qd for 5 days on and 2 days off dosing and measured after 24 days post-treatment; format: functional, organism-based; conditions: time 24.0 day
Summary of the method: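 Female nude mice were inoculated subcutaneously with 2×10^6 A549 cells in 0.1 mL PBS. At tumor volume 70–100 mm³, mice were randomized into 5 groups of 6. Dosing was ip or oral gavage, once daily on a 5-days-on/2-days-off schedule, with 10% 2-hydroxypropyl-β-cyclodextrin/water as vehicle control. Body weight and tumor volume were measured every two days; tumors were weighed at sacrifice. Significance by two-tailed Student's t-test.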

A549 [14] = assay: Induction of apoptosis in human A549 cells assessed as live cells at 10 uM after 48 hrs by Annexin V-FITC/PI double staining based flow cytometric analysis (reference value: 91.8%); format: functional
A549 [15] = assay: Induction of apoptosis in human A549 cells assessed as necrotic cells at 10 uM after 48 hrs by Annexin V-FITC/PI double staining based flow cytometric analysis (reference value: 1.57%); format: functional
A549 [16] = assay: Induction of apoptosis in human A549 cells assessed as live cells at 20 uM after 48 hrs by Annexin V-FITC/PI double staining based flow cytometric analysis (reference value: 91.8%); format: functional
A549 [17] = assay: Induction of apoptosis in human A549 cells assessed as early apoptotic cells at 20 uM after 48 hrs by Annexin V-FITC/PI double staining based flow cytometric analysis (reference value: 2.04%); format: functional
A549 [18] = assay: Induction of apoptosis in human A549 cells assessed as necrotic cells at 20 uM after 48 hrs by Annexin V-FITC/PI double staining based flow cytometric analysis (reference value: 1.57%); format: functional
A549 [19] = assay: Induction of apoptosis in human A549 cells assessed as necrotic cells at 40 uM after 48 hrs by Annexin V-FITC/PI double staining based flow cytometric analysis (reference value: 1.57%); format: functional

CCOc1nc2cccc(C(=O)NCCc3ccc(Cl)cc3Cl)c2n1Cc1ccc(-c2ccccc2-c2nnn[nH]2)cc1
inhibition [1]: 86.4%
IC50 [2]: 5.51 µM
IC50 (A549 [3]): 20.4 µM
IC50 [4]: 76.1 µM
inhibition [5]: Active
inhibition [6]: Active
inhibition [7]: Active
inhibition [8]: Active
Activity (A549 [9]): Active
Activity (A549 [10]): Active
Activity (A549 [11]): Active
Activity (A549 [12]): 35.81%
Activity (A549 [13]): Active
Activity (A549 [14]): 91.8%
Activity (A549 [15]): 1.57%
Activity (A549 [16]): 72.6%
Activity (A549 [17]): 18.6%
Activity (A549 [18]): 1.91%
Activity (A549 [19]): 1.02%
